mABHD4 FP = ABHD4 inhibitors, primary screen, biochemical, fluorescence polarization, mouse | (Lyso)-N-acylphosphatidylethanolamine lipase (Mus musculus), Q8VD66 | 0.54% of 370,000 active | purified mABHD4, FP-Rh probe fluorescence polarization | inhibition, % at 8.92 µM;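 active = inhibition exceeding the mean over every tested compound plus 3 SD, cut at about 30% in these data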;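 also: 0% = plate median of compound wells and 100% = S159A mutant with DMSO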
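Material: mouse ABHD4 enzyme, wild type; Benchmarks: S159A mutant high control, sample median low control; Buffer or medium: HEPES pH 7.0, NaCl, Pluronic buffer; Signal: fluorescence polarization; Read-out: percent inhibition of probe binding, normalized to plate controls; Timing: pre-incubation 45 min, probe exposure 60 min, at 25 °C; Dosing: 8.92 µM, single dose.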
SIAE inh = human SIAE inhibitors, primary screen, biochemical, fluorescence polarization, FP-Rh probe, 1536-well HTS; Sialate O-acetylesterase (Homo sapiens), Q9HAT2; SIAE FP-Rh probe binding; inhibition, % at 9.66 µM; 0.69% of 370,000 active; AID 1053197, 2014;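 active = inhibition above a cutoff: mean of compounds within the control limits plus 3 SD of those, cut at about 17% in these data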;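 also: 0% = plate median of compound wells and 100% = probe without SIAE protein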
TCR-CD3 inh = inhibitors of human TCR-CD3 interaction, primary screen, biochemical, fluorescence, TAMRA-labeled TCR probe. T-cell receptor (TCR). inhibition, % at 9.4 µM. 0.37% of 360,000 active; in the data active = inhibition above about 19%;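 also: recombinant mutant TCR 2C K166C tagged with TAMRA read by polarization; 0% = receptor in buffer alone and 100% = receptor with positive control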
PRMT1 inh = PRMT1 methyltransferase inhibitors, primary screen, biochemical, fluorescence polarization. recombinant PRMT1, activity-based probe fluorescence polarization. AID 652257, 2013. 1.3% of 370,000 active. inhibition, % at 2.79 µM;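 active = inhibition above about 21% made by adding two undisclosed values, limit read from the data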
Target sequence (Q99873 whole entry, looked up): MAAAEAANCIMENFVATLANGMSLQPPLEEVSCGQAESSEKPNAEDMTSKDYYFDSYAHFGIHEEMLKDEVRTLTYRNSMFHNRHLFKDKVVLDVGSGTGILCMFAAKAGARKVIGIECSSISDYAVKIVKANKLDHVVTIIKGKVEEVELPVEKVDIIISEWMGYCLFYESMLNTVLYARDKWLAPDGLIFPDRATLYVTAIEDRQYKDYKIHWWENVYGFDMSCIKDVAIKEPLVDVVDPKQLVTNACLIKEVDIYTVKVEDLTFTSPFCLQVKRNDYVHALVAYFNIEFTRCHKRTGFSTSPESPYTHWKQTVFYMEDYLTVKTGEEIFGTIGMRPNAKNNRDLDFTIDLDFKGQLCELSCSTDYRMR
HTRA1 inhibitor = HTRA1 serine protease inhibitors, primary screen, biochemical, fluorescence polarization, HTS; Q92743; recombinant HTRA1, FP-rhodamine activity-based probe; inhibition, % at 5.96 µM; 0.5% of 340,000 active; in the data active = inhibition above about 36%;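 also: 0% = enzyme with DMSO and 100% = wells lacking enzyme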
The depositor's hits bear a star. Shown are actives, neighbours in structure and some others; about 2.5% of the full set was active somewhere.

CCCCc1c(-c2ccccc2OC)ncn1CCc1cccc(OC)c1 was read as mABHD4 FP 4, SIAE inh -1, TCR-CD3 inh 2 and PRMT1 inh 1.
Screening Cc1cccc(Nc2nc3ccccc3s2)c1C returned mABHD4 FP 18, SIAE inh 5, TCR-CD3 inh 5, PRMT1 inh 3 and HTRA1 inhibitor -11.
`O=S(=O)(c1ccccc1)N1CCCc2nc(-c3ccc(F)cc3)ccc21` gave mABHD4 FP -14, SIAE inh 0, TCR-CD3 inh -4 and PRMT1 inh -1.
Screening C[C@H](NC(=O)[C@@H]1CSC2c3ccccc3C(=O)N21)C(=O)NCCc1ccc(F)cc1 (stereo not given in full) returned mABHD4 FP -5, SIAE inh -5, TCR-CD3 inh -2, PRMT1 inh 25* and HTRA1 inhibitor 5.
For COC(=O)c1ccccc1NC1=C/C(=N\S(=O)(=O)c2ccc(C(=O)O)cc2)c2ccccc2C1=O the results were HTRA1 inhibitor 45*.
`CCOC(=O)c1sc(Nc2nc3c(F)cccc3s2)cc1C` gave mABHD4 FP 5, SIAE inh 4, TCR-CD3 inh 0, PRMT1 inh -1 and HTRA1 inhibitor -5.
For Nc1c(C(=O)NC2CC2)sc2nc3c(c(-c4ccco4)c12)CC/C3=C/c1ccco1 the results were HTRA1 inhibitor 54*.
Screening Fc1ccccc1C1CC(c2ccco2)=Nc2ccccc2S1 (stereo not given) returned mABHD4 FP -4, SIAE inh -1, TCR-CD3 inh -9, PRMT1 inh 71* and HTRA1 inhibitor -2.
`CCn1c(N)c(C(=O)NC)sc1=S` gave mABHD4 FP 1, SIAE inh 10, TCR-CD3 inh 8, PRMT1 inh 25* and HTRA1 inhibitor 11.
COC(=O)c1ccccc1NC1=C/C(=N\S(=O)(=O)c2cccs2)c2ccccc2C1=O was read as mABHD4 FP 13, SIAE inh 0, TCR-CD3 inh -3, PRMT1 inh 6 and HTRA1 inhibitor 21.
CCC(C)(C)C1CCC(=NNc2nc3ccccc3[nH]2)CC1 (stereo not given) was read as mABHD4 FP 20, SIAE inh 12, TCR-CD3 inh -5, PRMT1 inh 1 and HTRA1 inhibitor 27.
Screening C/C(CC(=O)N1CCN(C=O)CC1)=N\NC(=O)c1ccc([N+](=O)[O-])cc1 returned mABHD4 FP 5, SIAE inh 10, TCR-CD3 inh 5, PRMT1 inh 4 and HTRA1 inhibitor 5.
Screening Cc1cc(NCC(=O)Nc2ccc(C)c(S(=O)(=O)N3CCOCC3)c2)ccc1Br returned mABHD4 FP -5, SIAE inh 4, TCR-CD3 inh 2, PRMT1 inh 3 and HTRA1 inhibitor -17.
Nn1cc(-c2ccccc2)nc1SCC(=O)Nc1ccc(S(N)(=O)=O)cc1 was read as mABHD4 FP -3, SIAE inh -1, TCR-CD3 inh 3, PRMT1 inh 23* and HTRA1 inhibitor -9.
`O=C1C(SCCO)=C(SCCO)C(=O)c2ccccc21` gave mABHD4 FP 25, SIAE inh 8, TCR-CD3 inh -7, PRMT1 inh 98* and HTRA1 inhibitor 22.
`COc1ccc(/C=C2/SC(c3ccc(C)cc3)=NC2=O)cc1OC` gave mABHD4 FP 8, SIAE inh -20, TCR-CD3 inh -7, PRMT1 inh 24* and HTRA1 inhibitor -13.
`CNc1cccccc1=S` gave mABHD4 FP 15, SIAE inh 3, TCR-CD3 inh 9, PRMT1 inh 26* and HTRA1 inhibitor 11.
`COc1ccccc1NC(=O)C1CC(O)CN1C(=O)Oc1ccccc1` (stereo not given) gave mABHD4 FP -6, SIAE inh -4, TCR-CD3 inh 1, PRMT1 inh -6 and HTRA1 inhibitor -2.
`Cc1ccc(-n2nc(-c3ccco3)cc2C(=O)O)cc1` gave mABHD4 FP 5, SIAE inh -1, TCR-CD3 inh 7, PRMT1 inh 14 and HTRA1 inhibitor 10.
`CN1C(=O)C(=O)N(CC(=O)Nc2ccccc2OC(F)F)C1=O` gave mABHD4 FP -4, SIAE inh 2, TCR-CD3 inh -6, PRMT1 inh -1 and HTRA1 inhibitor 8.
`Oc1csc(Cc2nc(-c3ccc4ccccc4c3)cs2)n1` gave mABHD4 FP 27, SIAE inh -9, TCR-CD3 inh -4, PRMT1 inh 3 and HTRA1 inhibitor 10.
`O=C1NC[C@H](CCCCN2C[C@@H](Cc3ccccc3)N(CC3CCCCC3)C(=O)C2=O)N(CCC2CCCCC2)C1=O` gave mABHD4 FP 7, SIAE inh -2, TCR-CD3 inh 6 and PRMT1 inh 1.
Screening O=C(NCC1CCCO1)c1cc([N+](=O)[O-])ccc1Cl (stereo not given) returned mABHD4 FP 1, SIAE inh 1, TCR-CD3 inh 9, PRMT1 inh -1 and HTRA1 inhibitor 5.
For Cn1ccnc1SCC(=O)Nc1sccc1C#N the results were mABHD4 FP 1, SIAE inh 1, TCR-CD3 inh 2, PRMT1 inh 22* and HTRA1 inhibitor 1.
`N#Cc1c(NC(NC(=O)c2ccco2)C(=O)c2ccccc2)sc2c1CCCC2` (stereo not given) gave mABHD4 FP 3, SIAE inh -3, TCR-CD3 inh 5, PRMT1 inh 23* and HTRA1 inhibitor -3.
CC(OC(=O)Cc1ccccc1[N+](=O)[O-])C(=O)NC(=O)NC1CCCCC1 (stereo not given) was read as mABHD4 FP -2, SIAE inh 0, TCR-CD3 inh 3, PRMT1 inh -1 and HTRA1 inhibitor 58*.
Screening C#CC[N+](C)(C)CCCCCCCCCC returned mABHD4 FP 0, SIAE inh -2, TCR-CD3 inh 3, PRMT1 inh 1 and HTRA1 inhibitor 10.
Screening O=C1NCCCC2c3c(cc(Br)c(O)c3Br)OC12N1CCCCC1 (stereo not given) returned mABHD4 FP 27, SIAE inh 4, TCR-CD3 inh 7, PRMT1 inh 79* and HTRA1 inhibitor 6.
Cc1ccc(NC(=O)c2ccc(=O)[nH]n2)cc1S(=O)(=O)Nc1ccc(SC(F)F)cc1 was read as mABHD4 FP -60, SIAE inh -59, TCR-CD3 inh 11, PRMT1 inh 46* and HTRA1 inhibitor -44.
`O=C1CC(NS(=O)(=O)c2cc(F)ccc2F)CN1c1cccc(F)c1` (stereo not given) gave mABHD4 FP 4, SIAE inh 1, TCR-CD3 inh 4, PRMT1 inh 1 and HTRA1 inhibitor -2.

Assay outcomes (PubChem)
